Consider 16 compounds from ChEMBL document CHEMBL1125183, “3-Hydroxy-3-methylglutaryl-coenzyme a reductase inhibitors. 7. Modification of the hexahydronaphthalene moiety of simvastatin: 5-oxygenated and 5-oxa derivatives” (J Med Chem, 1991).

In data set [1] the test system is Canis familiaris. As to the kind of experiment: Inhibition of cholesterol synthesis in cholestyramine-primed dogs at 4 mg/kg per day dose in Dog-2. The data set is classed as functional, Canis lupus familiaris. The essentials: (§1)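 Male beagles were fed a low-cholesterol semisynthetic diet once daily, with 12 g cholestyramine per day in the diet. Pretreatment plasma cholesterol was established, then one dog per compound received 4 mg/kg mixed into the diet for 21 days and was then crossed over to the lovastatin control at the same dose for 2-3 weeks. Jugular blood was taken twice weekly. Plasma cholesterol was measured colorimetrically (Liebermann-Burchard) after extraction and saponification and reported as % change from the resin-treated state.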

Data set [2] relates to Canis familiaris. The data set is described as follows: Inhibition of cholesterol synthesis in cholestyramine-primed dogs at 4 mg/kg per day dose in Dog-1. Type of data set: functional, Canis lupus familiaris. The essentials:
as §1

The subject of data set [3] is Canis familiaris. As to the kind of experiment: Inhibition of cholesterol synthesis in cholestyramine-primed dogs at 4 mg/kg per day dose in Dog-3:
The data set is classed as functional, Canis lupus familiaris. In short, it runs like this:
as §1

The target in data set [4] is T1, 3-hydroxy-3-methylglutaryl-coenzyme A reductase (Rattus norvegicus, UniProt P51639).
T1 sequence (P51639 whole entry): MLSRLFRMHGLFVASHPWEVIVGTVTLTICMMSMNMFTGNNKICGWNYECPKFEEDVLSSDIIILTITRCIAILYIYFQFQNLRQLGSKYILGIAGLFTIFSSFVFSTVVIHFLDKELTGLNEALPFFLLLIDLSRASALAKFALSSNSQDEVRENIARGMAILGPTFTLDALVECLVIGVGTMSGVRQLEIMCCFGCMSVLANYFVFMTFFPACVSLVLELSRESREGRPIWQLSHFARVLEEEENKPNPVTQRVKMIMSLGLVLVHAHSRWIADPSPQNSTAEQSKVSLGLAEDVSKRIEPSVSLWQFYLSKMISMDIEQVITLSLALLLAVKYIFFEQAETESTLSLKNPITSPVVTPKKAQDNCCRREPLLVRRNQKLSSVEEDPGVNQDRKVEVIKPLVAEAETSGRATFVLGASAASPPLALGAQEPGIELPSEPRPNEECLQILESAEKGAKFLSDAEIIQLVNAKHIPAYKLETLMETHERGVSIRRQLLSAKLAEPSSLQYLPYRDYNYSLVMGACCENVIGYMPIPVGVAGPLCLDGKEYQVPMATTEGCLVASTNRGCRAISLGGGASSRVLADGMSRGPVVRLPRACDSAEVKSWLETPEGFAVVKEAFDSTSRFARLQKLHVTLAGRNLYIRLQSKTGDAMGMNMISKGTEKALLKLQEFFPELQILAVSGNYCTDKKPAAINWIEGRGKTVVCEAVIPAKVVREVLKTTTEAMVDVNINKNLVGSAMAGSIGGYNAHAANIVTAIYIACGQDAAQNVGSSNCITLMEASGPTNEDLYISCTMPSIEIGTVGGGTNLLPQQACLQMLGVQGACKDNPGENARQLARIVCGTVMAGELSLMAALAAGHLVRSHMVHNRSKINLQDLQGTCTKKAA
The data set is described as follows: In vitro ability to inhibit solubilized, partially purified, rat liver HMG-CoA reductase. The essentials: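 Enzyme tested as the sodium salt of the dihydroxy carboxylate form, against solubilized, partially purified rat liver HMG-CoA reductase. Conditions follow a procedure the paper cites from earlier work.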

The species entered for a further data set is Rattus norvegicus. As to the kind of experiment: The compound was evaluated for acute inhibition of cholesterol synthesis in rat; percent change of [14C]cholesterol. The data set is classed as functional. In short, it runs like this:
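Rats received a single oral dose of 0.45 mg/kg. Synthesis of cholesterol from [14C]acetate was measured at a fixed time after dosing and reported as % change in [14C]cholesterol.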

The nature of data set [5]: Relative potency with respect to compactin. Type of data set: ADME.
Data set [6] concerns Canis familiaris. The data set is described as follows: Inhibition of cholesterol synthesis in cholestyramine-primed dogs at 4 mg/kg per day dose in Dog 1. The data set is classed as functional, Canis lupus familiaris. In short, it runs like this: as §1
Data set [7] deals with Canis familiaris. As to the kind of experiment: Inhibition of cholesterol synthesis in cholestyramine-primed dogs at 4 mg/kg per day dose in Dog-3. The data set is classed as functional, Canis lupus familiaris. The essentials: as §1
In data set [8] the test system is Canis familiaris. As to the kind of experiment: Inhibition of cholesterol synthesis in cholestyramine-primed dogs at 4 mg/kg per day dose in Dog 2. Type of data set: functional, Canis lupus familiaris. The essentials: as §1

Molecules are shown by their SMILES.

Turning to `CC[C@H](C)C(=O)O[C@H]1C[C@@H](C)C=C2C=C[C@H](C)[C@H](CC[C@@H]3C[C@@H](O)CC(=O)O3)C21` (some centres not stated), the Change was 38% in the data set with Canis familiaris [1], 25% in the data set with Canis familiaris [2] and 25% in the data set with Canis familiaris [3].
The compound `CCC(C)(C)C(=O)O[C@H]1C[C@H](C)C(=O)[C@@H]2CC[C@H](C)[C@H](CC[C@@H]3C[C@@H](O)CC(=O)O3)C12` (some centres not stated) had a concentration for half-maximal inhibition (IC50) in [4] of 59 nM. The Change in the data set filed under Rattus norvegicus is on record as -68%. In data set [5], this compound showed a Relative potency of 63.
In data set [4], `CCC(C)(C)C(=O)O[C@H]1C[C@H](C)[C@H](O)[C@@H]2CC[C@H](C)[C@H](CC[C@@H]3C[C@@H](O)CC(=O)O3)C12` (some centres not stated) displayed an IC50 of 269 nM. This compound returned a Relative potency in [5] of 11.1.
For `CCC(C)(C)C(=O)O[C@H]1CC(C)(C)O[C@@H]2CC[C@H](C)[C@H](CC[C@@H]3C[C@@H](O)CC(=O)O3)C12` (some centres not stated), the half-maximal inhibitory concentration (IC50) in [4] amounted to 35 nM. For the same compound, the results for the Change in the data set with Canis familiaris [6] and in the data set filed under Rattus norvegicus were 20% and -67%, respectively. Besides, the Relative potency in [5] is 70.
Consider `CCC(C)(C)C(=O)O[C@H]1C[C@@H](C)[C@@H](O)[C@@H]2CC[C@H](C)[C@H](CC[C@@H]3C[C@@H](O)CC(=O)O3)C12` (some centres not stated), for which the IC50 in data set [4] was 40.8 nM. Besides, the Change in the data set on Canis familiaris [7] is given as 19%; in the data set filed under Rattus norvegicus, -37%. Further, in data set [5], the Relative potency came out at 73.
In data set [4], `CCC(C)(C)C(=O)O[C@@H](C[C@@H](C)CO)C1[C@H](O)CC[C@H](C)[C@@H]1CC[C@@H]1C[C@@H](O)CC(=O)O1` (some centres not stated) yielded an IC50 of 2800 nM. For the same compound, the Relative potency in [5] is given as 0.5.
In data set [4], `CCC(C)(C)C(=O)O[C@H]1C[C@@H](C)[C@@H](OC(=O)NCc2ccccc2)[C@@H]2CC[C@H](C)[C@H](CC[C@@H]3C[C@@H](O)CC(=O)O3)C12` (some centres not stated) registered a half-maximal inhibitory concentration (IC50) of 5 nM. The Change in the data set filed under Rattus norvegicus was -27%. For the same compound, the Relative potency in [5] came to 360.
Take `CCC(C)(C)C(=O)O[C@H]1C[C@@H](C)[C@@H](OC(=O)N(Cc2ccccc2)Cc2ccccc2)[C@@H]2CC[C@H](C)[C@H](CC[C@@H]3C[C@@H](O)CC(=O)O3)C12` (some centres not stated): in data set [4], the midpoint of inhibition, the IC50, lay at 16 nM. In the data set filed under Rattus norvegicus, the Change is -4%. The compound also displayed a Relative potency in data set [5] of 94.
In data set [4], `C=C(C)C[C@H](OC(=O)C(C)(C)CC)C1[C@H](O)CC[C@H](C)[C@@H]1CC[C@@H]1C[C@@H](O)CC(=O)O1` (some centres not stated) had a 50% inhibitory concentration (IC50) of 1700 nM. Besides, the Relative potency in data set [5] came out at 0.9.
As to `CCC(C)(C)C(=O)O[C@H]1C[C@@H](C)[C@@H](OP(=O)(c2ccccc2)c2ccccc2)[C@@H]2CC[C@H](C)[C@H](CC[C@@H]3C[C@@H](O)CC(=O)O3)C12` (some centres not stated), in data set [4], the midpoint of inhibition, the IC50, lay at 6 nM. In addition, the Change in the data set filed under Rattus norvegicus is -27%. In [5], this compound displayed a Relative potency of 300.
Turning to `CCC(C)(C)C(=O)O[C@H]1C[C@@H](C)[C@@H](OCCc2ccccc2)[C@@H]2CC[C@H](C)[C@H](CC[C@@H]3C[C@@H](O)CC(=O)O3)C12` (some centres not stated), inhibition in [4] was half-maximal at 6 nM (IC50). The Change in the data set listed under Rattus norvegicus is -39%. Further, the Relative potency in data set [5] is 300.
`CCC(C)(C)C(=O)O[C@H]1C[C@@H](C)CC2CC[C@H](C)[C@H](CC[C@@H]3C[C@@H](O)CC(=O)O3)C21` (some centres not stated) came in with a 50% inhibitory concentration (IC50) in data set [4] of 13 nM. In data set [5], this compound displayed a Relative potency of 138.
The compound `CCC(C)(C)C(=O)O[C@H]1C[C@H](C)[C@@H](O)[C@@H]2CC[C@H](C)[C@H](CC[C@@H]3C[C@@H](O)CC(=O)O3)C12` (some centres not stated) showed an IC50 in data set [4] of 48.6 nM. Also, the Change was -54% in the data set filed under Rattus norvegicus and 34% in the data set on Canis familiaris [8]. In [5], this compound displayed a Relative potency of 61.
Compound `CCC(C)(C)C(=O)O[C@H]1C[C@@H](C)C(=O)[C@@H]2CC[C@H](C)[C@H](CC[C@@H]3C[C@@H](O)CC(=O)O3)C12` (some centres not stated) displayed a 50% inhibitory concentration (IC50) in data set [4] of 34 nM. For the same compound, the Change in the data set listed under Rattus norvegicus is listed as -56%. For the same compound, the Relative potency in [5] was 125.
`CCC(C)(C)C(=O)O[C@H]1C[C@@](C)(CSc2ccccc2)O[C@@H]2CC[C@H](C)[C@H](CC[C@@H]3C[C@@H](O)CC(=O)O3)C12` (some centres not stated): the IC50 in data set [4] amounted to 6.6 nM. In addition, the Change in the data set filed under Rattus norvegicus was -34%. Besides, the Relative potency in [5] was determined as 258.
Consider `CCC(C)(C)C(=O)O[C@H]1C[C@](C)(CSc2ccccc2)O[C@@H]2CC[C@H](C)[C@H](CC[C@@H]3C[C@@H](O)CC(=O)O3)C12` (some centres not stated), for which the IC50 in data set [4] is 6 nM. Also, the Change in the data set listed under Rattus norvegicus is reported as 0%. The Relative potency in data set [5] is listed as 280.

By IC50 is commonly meant the concentration that inhibits the measured activity by half. The low end stands for higher potency, the high end for lower potency.
